Columns and labels:
[1] = Inhibition of growth of colon adenocarcinoma SW 480 cells; assay type: functional, cell-based; conditions: Homo sapiens, SW480
[2] = molecular target: T1, Thymidylate synthase (Homo sapiens, UniProt P04818); assay: Inhibition of purified human thymidylate synthase from a SV40-transformed human fibroblast cell line cloned in Escherichia coli
[3] = test system: Lymphoma cell line; assay: Inhibition of growth of tumor cells, manca human lymphoma cells; assay type: functional, cell-based
[4] = molecular target: T2, Thymidylate synthase (Lactobacillus casei, UniProt P00469); assay: Inhibition of thymidylate synthase in Lactobacillus casei; design: species or system Lacticaseibacillus casei
T2 sequence (P00469 whole entry): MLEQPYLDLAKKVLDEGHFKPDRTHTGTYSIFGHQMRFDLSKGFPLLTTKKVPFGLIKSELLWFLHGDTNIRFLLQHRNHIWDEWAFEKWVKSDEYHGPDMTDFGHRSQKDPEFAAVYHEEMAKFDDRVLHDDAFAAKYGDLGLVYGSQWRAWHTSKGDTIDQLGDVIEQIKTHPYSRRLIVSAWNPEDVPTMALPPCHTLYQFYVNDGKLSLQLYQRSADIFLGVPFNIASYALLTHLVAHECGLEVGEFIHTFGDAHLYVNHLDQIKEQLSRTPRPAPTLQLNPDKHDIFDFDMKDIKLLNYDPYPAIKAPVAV

[5] = test system: H35R0.3; assay: Inhibition of (6RS)-5-formyltetrahydrofolate (2 uM) transport in H35 hepatoma cell culture and % uptake was determined in presence of inhibitor PDDF (50 uM); assay type: functional, cell-based
Method in brief: (§1)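 H35 hepatoma cells were grown to confluence, washed twice with Hanks BSS and incubated at 37 °C. [3H]-(6RS)-5-formyltetrahydrofolate (2 μM, 3.8×10^5 dpm/nmol) was added with or without inhibitor, and uptake was sampled at 10 min, within its linear range. Uptake is expressed as percent of the no-inhibitor control, as the mean of duplicate samples.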

[6] = test system: H35R0.3; assay: Inhibition of methotrexate (5 uM) transport in H35 hepatoma cell culture and % uptake was reported in presence of inhibitor methotrexate (50 uM); assay type: functional, cell-based
Method in brief: (§2)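 Confluent H35 hepatoma monolayers were washed twice with Hanks BSS and held at 37 °C. [3H]methotrexate (5 μM, 5.5×10^5 dpm/nmol) was added with or without inhibitor, and uptake was taken at 4 min, within its linear range. Results are percent of the uninhibited control uptake, averaged from duplicate samples.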

[7] = test system: Enterococcus faecium; assay: Inhibition of growth of Staphylococcus faecium; assay type: functional, organism-based
[8] = test system: H35R0.3; assay: Inhibition of methotrexate (5 uM) transport in H35 hepatoma cell culture and % uptake was reported in presence of inhibitor (6RS)-5-formyltetrahydrofolate (50 uM); assay type: functional, cell-based; method in brief: as §2
[9] = test system: H35R0.3; assay: Inhibition of (6RS)-5-formyltetrahydrofolate (2 uM) transport in H35 hepatoma cell culture and % uptake was determined in presence of inhibitor folic acid (50 uM); assay type: functional, cell-based; method in brief: as §1
[10] = test system: H35R0.3; assay: Inhibition of methotrexate (5 uM) transport in H35 hepatoma cell culture and % uptake was reported in presence of inhibitor PDDF (50 uM); assay type: functional, cell-based; method in brief: as §2
[11] = test system: H35R0.3; assay: Inhibition of (6RS)-5-formyltetrahydrofolate (2 uM) transport in H35 hepatoma cell culture and % uptake was determined in presence of inhibitor aminopterin (50 uM); assay type: functional, cell-based; method in brief: as §1
[12] = test system: H35R0.3; assay: Inhibition of (6RS)-5-formyltetrahydrofolate (2 uM) transport in H35 hepatoma cell culture and % uptake was determined in presence of inhibitor methotrexate (50 uM); assay type: functional, cell-based; method in brief: as §1
[13] = molecular target: Bifunctional purine biosynthesis protein ATIC (Homo sapiens, UniProt P31939); assay: Inhibition of AICAR formyltransferase from extract of Manca human lymphoma cells; assay type: cell-based
Chain of Bifunctional purine biosynthesis protein ATIC (P31939 whole entry): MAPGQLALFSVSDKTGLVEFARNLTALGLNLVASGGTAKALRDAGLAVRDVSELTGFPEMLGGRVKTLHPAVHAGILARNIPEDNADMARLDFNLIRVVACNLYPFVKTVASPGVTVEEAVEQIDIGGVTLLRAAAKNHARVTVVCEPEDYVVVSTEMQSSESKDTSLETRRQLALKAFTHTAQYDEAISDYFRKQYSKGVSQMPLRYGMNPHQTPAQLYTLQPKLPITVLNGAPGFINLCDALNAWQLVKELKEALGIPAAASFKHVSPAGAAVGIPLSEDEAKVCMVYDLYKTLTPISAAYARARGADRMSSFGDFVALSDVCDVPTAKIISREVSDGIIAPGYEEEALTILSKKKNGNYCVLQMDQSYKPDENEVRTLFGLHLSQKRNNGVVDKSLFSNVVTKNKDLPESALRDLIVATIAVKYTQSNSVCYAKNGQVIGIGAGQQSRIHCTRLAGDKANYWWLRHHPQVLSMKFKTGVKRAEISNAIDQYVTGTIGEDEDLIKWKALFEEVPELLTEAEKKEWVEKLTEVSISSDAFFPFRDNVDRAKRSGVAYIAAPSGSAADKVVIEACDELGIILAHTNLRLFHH

[14] = test system: H35R0.3; assay: Inhibition of growth of H35R cells; assay type: functional, cell-based, Homo sapiens; conditions: Rattus norvegicus
[15] = molecular target: Dihydrofolate reductase (Lactobacillus casei, UniProt P00381); assay: Inhibition of dihydrofolate reductase in Lactobacillus casei; design: species or system Lacticaseibacillus casei
Chain of Dihydrofolate reductase (Lactobacillus casei, UniProt P00381) (P00381 whole entry): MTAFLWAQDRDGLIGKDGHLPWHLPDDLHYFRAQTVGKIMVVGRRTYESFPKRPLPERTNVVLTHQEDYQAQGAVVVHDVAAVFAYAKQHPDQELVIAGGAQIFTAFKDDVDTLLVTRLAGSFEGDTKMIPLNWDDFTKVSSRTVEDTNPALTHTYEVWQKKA

[16] = molecular target: T3, Dihydrofolate reductase (Homo sapiens, UniProt P00374); assay: Inhibition of pure human dihydrofolate reductase (DHFR) from lymphoblastoid cells
T3 sequence (P00374 whole entry): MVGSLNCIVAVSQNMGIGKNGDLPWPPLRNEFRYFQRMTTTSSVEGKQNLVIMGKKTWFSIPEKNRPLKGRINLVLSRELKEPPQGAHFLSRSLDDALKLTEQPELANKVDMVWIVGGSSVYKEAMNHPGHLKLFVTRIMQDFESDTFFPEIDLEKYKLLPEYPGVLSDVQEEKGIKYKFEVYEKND

[17] = test system: H35R0.3; assay: Inhibition of methotrexate (5 uM) transport in H35 hepatoma cell culture and % uptake was reported in presence of inhibitor folic acid (50 uM); assay type: functional, cell-based; method in brief: as §2
[18] = molecular target: T1, Thymidylate synthase; assay: Inhibition of pure human thymidylate synthase from extract of Manca human lymphoma cells; assay type: cell-based
[19] = test system: H35R0.3; assay: Inhibition of methotrexate (5 uM) transport in H35 hepatoma cell culture; assay type: functional, cell-based; method in brief: as §2
[20] = Inhibition of growth of H35N cells; assay type: functional, cell-based
[21] = test system: H35R0.3; assay: Inhibition of (6RS)-5-formyltetrahydrofolate (2 uM) transport in H35 hepatoma cell cultured and % uptake was determined in presence of inhibitor (6RS)-5-formyltetrahydrofolate (50 uM); assay type: functional, cell-based; method in brief: as §1
[22] = test system: Lacticaseibacillus casei; assay: Inhibition of growth of Lactobacillus casei; assay type: functional, organism-based
[23] = test system: H35R0.3; assay: Inhibition of (6RS)-5-formyltetrahydrofolate (2 uM) transport in H35 hepatoma cell culture; assay type: functional, cell-based; method in brief: as §1
[24] = molecular target: T4, Trifunctional purine biosynthetic protein adenosine-3 (Homo sapiens, UniProt P22102); assay: Inhibition of GAR formyltransferase from extract of Manca human lymphoma cells; assay type: cell-based
T4 sequence (P22102 whole entry): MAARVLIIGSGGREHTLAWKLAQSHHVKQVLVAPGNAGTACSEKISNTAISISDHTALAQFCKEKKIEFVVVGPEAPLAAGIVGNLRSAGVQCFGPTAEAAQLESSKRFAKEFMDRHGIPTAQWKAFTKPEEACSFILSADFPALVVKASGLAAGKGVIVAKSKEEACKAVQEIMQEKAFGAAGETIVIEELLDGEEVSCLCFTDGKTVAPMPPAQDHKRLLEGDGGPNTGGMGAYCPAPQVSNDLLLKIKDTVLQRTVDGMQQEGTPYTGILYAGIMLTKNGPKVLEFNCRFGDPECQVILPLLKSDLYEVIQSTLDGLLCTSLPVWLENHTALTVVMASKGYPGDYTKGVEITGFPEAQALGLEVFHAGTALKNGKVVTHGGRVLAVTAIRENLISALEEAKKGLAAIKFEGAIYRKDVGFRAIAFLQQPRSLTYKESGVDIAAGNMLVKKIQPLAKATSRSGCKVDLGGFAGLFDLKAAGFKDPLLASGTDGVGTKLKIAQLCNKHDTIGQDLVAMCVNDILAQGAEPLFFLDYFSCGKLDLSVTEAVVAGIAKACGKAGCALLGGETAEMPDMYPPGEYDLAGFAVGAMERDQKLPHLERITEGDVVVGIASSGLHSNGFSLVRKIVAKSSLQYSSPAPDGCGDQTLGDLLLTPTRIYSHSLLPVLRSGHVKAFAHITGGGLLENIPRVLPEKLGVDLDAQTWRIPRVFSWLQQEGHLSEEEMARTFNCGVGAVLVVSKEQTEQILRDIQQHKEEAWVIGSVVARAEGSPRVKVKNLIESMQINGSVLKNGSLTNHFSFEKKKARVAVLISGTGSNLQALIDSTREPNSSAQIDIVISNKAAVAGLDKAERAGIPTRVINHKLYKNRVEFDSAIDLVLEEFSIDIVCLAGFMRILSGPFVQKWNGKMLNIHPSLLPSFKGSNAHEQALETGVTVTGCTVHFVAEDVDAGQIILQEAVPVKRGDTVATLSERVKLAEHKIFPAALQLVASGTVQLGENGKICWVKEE

[25] = Inhibition of growth of H35FF cells; assay type: functional, cell-based
Method in brief: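 The H35FF line was derived from H35 cells by growth in 25 μM (6RS)-5-formyltetrahydrofolate, held constant, with FdUR raised from 0.3 nM in 3-fold steps to 100 nM. This selection amplifies thymidylate synthase to about 70 times the H35N level.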

[26] = test system: H35R0.3; assay: Inhibition of methotrexate (5 uM) transport in H35 hepatoma cell culture and % uptake was reported in presence of inhibitor DMPDDF (50 uM); assay type: functional, cell-based; method in brief: as §2
[27] = test system: H35R0.3; assay: Inhibition of (6RS)-5-formyltetrahydrofolate (2 uM) transport in H35 hepatoma cell culture and % uptake was determined in presence of inhibitor DMPDDF (50 uM); assay type: functional, cell-based; method in brief: as §1
[28] = test system: H35R0.3; assay: Inhibition of methotrexate (5 uM) transport in H35 hepatoma cell culture and % uptake was reported in presence of inhibitor aminopterin (50 uM); assay type: functional, cell-based; method in brief: as §2

T1 sequence (P04818 whole entry): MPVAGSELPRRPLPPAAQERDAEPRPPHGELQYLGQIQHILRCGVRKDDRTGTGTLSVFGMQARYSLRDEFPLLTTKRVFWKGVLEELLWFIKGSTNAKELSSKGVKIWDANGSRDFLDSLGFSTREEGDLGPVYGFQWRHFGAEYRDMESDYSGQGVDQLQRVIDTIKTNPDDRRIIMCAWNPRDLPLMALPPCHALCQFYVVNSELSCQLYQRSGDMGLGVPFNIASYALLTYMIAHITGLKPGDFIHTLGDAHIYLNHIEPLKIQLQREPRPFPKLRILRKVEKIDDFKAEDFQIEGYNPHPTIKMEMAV

For C#CCN(Cc1ccc2nc(C)n(C)c(=O)c2c1)c1ccc(C(=O)NC(CCC(=O)O)C(=O)O)cc1 (centres undefined), the IC50 [1] was over 100000 nM and the IC50 [2] was 11300 nM.

Compound C#CCN(Cc1ccc2nc(C)nc(O)c2c1)c1ccc(C(=O)NC(CCC(=O)O)C(=O)O)cc1 (centres undefined) has an IC50 [3] of 13 nM, an IC50 [4] of 100 nM and an IC50 [1] of 50 nM. For the same compound, the Uptake [5] was 90%, the Uptake [6] was 25% and the IC50 [7] was 6 nM. For the same compound, the Uptake [8] was 25%, the Uptake [9] was 83% and the Uptake [10] was 100%. The Uptake [11] was 11%, the IC50 [2] was 9.8 nM and the Uptake [12] was 22%. It also gave an IC50 [13] of over 60000 nM, an IC50 [14] of 2240 nM and an IC50 [15] of 35000 nM. It also gave an IC50 [16] of over 30000 nM, an Uptake [17] of 85% and an IC50 [18] of 60 nM. It also gave an Uptake [19] of 100%, an IC50 [20] of 55 nM and an Uptake [21] of 22%. The IC50 [22] was 22 nM, the Uptake [23] was 100% and the IC50 [24] was over 17000 nM. The IC50 [25] was 7280 nM, the Uptake [26] was 25% and the Uptake [27] was 8.5%. It also gave an Uptake [28] of 25%.

Work on C#CCN(Cc1ccc2nc(C(F)(F)F)nc(O)c2c1)c1ccc(C(=O)NC(CCC(=O)O)C(=O)O)cc1 (centres undefined) yielded an IC50 [1] of over 100000 nM.

With C#CCN(Cc1ccc2[nH]c(N)nc(=O)c2c1)c1ccc(C(=O)NC(CCC(=O)O)C(=O)O)cc1 (centres undefined) the IC50 [3] was 560 nM, the IC50 [7] was 0.13 nM and the IC50 [14] was 2000 nM. The IC50 [20] was 3600 nM and the IC50 [22] was 0.4 nM.

In the case of CN(Cc1cnc2nc(N)nc(N)c2n1)c1ccc(C(=O)N[C@@H](CCC(=O)O)C(=O)O)cc1 [METHOTREXATE], the IC50 [14] is reported as 906 nM, the IC50 [20] is reported as 10 nM and the IC50 [25] is reported as 10 nM.
